ChEMBL document CHEMBL1123764, “Long-acting angiotensin II inhibitors containing hexafluorovaline in position 8” (J Med Chem, 1987)

How the values were obtained:
Rattus norvegicus [1] = species: Rattus norvegicus; assay: Time course for AII (6 ng) induced pressor response in rats to return to 50% of pretreatment level after a bolus injection of 1 microg; format: functional, organism-based
Summary of the method: (§1)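 Female Wistar rats were anesthetized with pentobarbital sodium (30 mg/kg), vagotomized, cannulated in the carotid artery and femoral vein, and given pentolinium tartrate (5 mg/200 g). After a bolus injection of inhibitor, 6 ng AII was injected at 15-min intervals while blood pressure was recorded by transducer. The read-out is the time for the pressor response to recover to 50% of pretreatment.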

Rattus norvegicus [2] = species: Rattus norvegicus; assay: Time course for AII (6 ng) induced pressor response in rats to return to 50% of pretreatment level after a bolus injection of 10 microg; format: functional, organism-based; summary of the method: as §1
Rattus norvegicus [3] = species: Rattus norvegicus; assay: Time course for AII (6 ng) induced pressor response in rats to return to 50% of pretreatment level after a bolus injection of 3 microg; format: functional, organism-based; summary of the method: as §1
Rattus norvegicus [4] = species: Rattus norvegicus; assay: Time course for AII (6 ng) induced pressor response in rats to return to 50% of pretreatment level after a bolus injection of 5 microg; format: functional, organism-based; summary of the method: as §1
Oryctolagus cuniculus [5] = species: Oryctolagus cuniculus; assay: Antagonism determined in rabbit aorta against AII; format: functional; settings: read-out: pA2 (converted)
Rattus norvegicus [6] = species: Rattus norvegicus; assay: Antagonism determined in rat stomach against AII; format: functional; settings: read-out: pA2 (converted)
Oryctolagus cuniculus [7] = species: Oryctolagus cuniculus; assay: Dose required to produce(to produce 25% maximal response) In vitro agonistic activity against angiotensin II in rabbit aorta; format: functional
Summary of the method: (§2)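 Isolated rabbit aorta or rat stomach strips were used. Agonist activity (%) is the AII dose producing 25% of maximal response divided by the analogue dose producing the same response. Each value comes from 3 experiments.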

Rattus norvegicus [8] = species: Rattus norvegicus; assay: Dose required to produce(to produce 25% maximal response) In vitro agonistic activity against angiotensin II in rat stomach; format: functional; summary of the method: as §2
Rattus norvegicus [9] = species: Rattus norvegicus; assay: In vitro agonistic activity against angiotensin II was determined to produce 25% maximal response in rat stomach at a dose of 10 ng/mL; format: functional
Rattus norvegicus [10] = species: Rattus norvegicus; assay: In vitro agonistic activity against angiotensin II was determined to produce 25% maximal response in rat stomach at a dose of 50 ng/mL; format: functional
Oryctolagus cuniculus [11] = species: Oryctolagus cuniculus; assay: In vitro antagonistic activity against angiotensin II was determined to produce 25% maximal response in rabbit aorta at a dose of 10 ng/mL
Oryctolagus cuniculus [12] = species: Oryctolagus cuniculus; assay: In vitro antagonistic activity against angiotensin II was determined to produce 25% maximal response in rabbit aorta at a dose of 50 ng/mL
Rattus norvegicus [13] = species: Rattus norvegicus; assay: Time course for AII (6 ng) induced pressor response in rats to return to 50% of pretreatment level after a bolus injection of 30 microg; format: functional, organism-based; summary of the method: as §1
Rattus norvegicus [14] = species: Rattus norvegicus; assay: Time course for AII (6 ng) induced pressor response in rats to return to 50% of pretreatment level after a bolus injection of 50 microg; format: functional, organism-based; summary of the method: as §1
Oryctolagus cuniculus [15] = species: Oryctolagus cuniculus; assay: Dose required to produce(25% maximal response) In vitro agonistic activity against angiotensin II in rabbit aorta; format: functional; summary of the method: as §2
Oryctolagus cuniculus [16] = species: Oryctolagus cuniculus; assay: Antagonistic potency determined in rabbit aorta at 1 ng/mL expressed as dose ratio of AII to produce 25% of control maximal response; format: functional
Oryctolagus cuniculus [17] = species: Oryctolagus cuniculus; assay: Antagonistic potency determined in rabbit aorta at 10 ng/mL expressed as dose ratio of AII to produce 25% of control maximal response; format: functional
Rattus norvegicus [18] = species: Rattus norvegicus; assay: Dose required to produce( 25% maximal response) In vitro agonistic activity against angiotensin II in rat stomach; format: functional; summary of the method: as §2
Rattus norvegicus [19] = species: Rattus norvegicus; assay: Antagonistic potency determined in rat stomach at 1 ng/mL expressed as dose ratio of AII to produce 25% of control maximal response; format: functional
Rattus norvegicus [20] = species: Rattus norvegicus; assay: Antagonistic potency determined in rat stomach at 10 ng/mL expressed as dose ratio of AII to produce 25% of control maximal response; format: functional
Rattus norvegicus [21] = species: Rattus norvegicus; assay: Time course for AII (6 ng) induced pressor response in rats to return to 50% of pretreatment level after a bolus injection of 100 microg; format: functional, organism-based; summary of the method: as §1

`CNCC(=O)N[C@@H](CCCN=C(N)N)C(=O)N[C@H](C(=O)N[C@@H](Cc1ccc(O)cc1)C(=O)N[C@H](C(=O)N[C@@H](Cc1c[nH]cn1)C(=O)N1CCC[C@H]1C(=O)N[C@H](C(=O)O)C(C(F)(F)F)C(F)(F)F)C(C)C)C(C)C` [listing 1 of 3 here] showed a Recovery time (Rattus norvegicus [1]) of 5.8 min, a Recovery time (Rattus norvegicus [2]) of 73.6 min and a Recovery time (Rattus norvegicus [3]) of 19 min. For the same compound, the Recovery time (Rattus norvegicus [4]) was 40.6 min.

In the case of `CNCC(=O)N[C@@H](CCCN=C(N)N)C(=O)N[C@H](C(=O)N[C@@H](Cc1ccc(O)cc1)C(=O)N[C@H](C(=O)N[C@@H](Cc1c[nH]cn1)C(=O)N1CCC[C@H]1C(=O)N[C@@H](C(=O)O)C(C(F)(F)F)C(F)(F)F)C(C)C)C(C)C` [listing 1 of 3 here], the Kb (Oryctolagus cuniculus [5]) was 7.94 nM and the Kb (Rattus norvegicus [6]) was 7.94 nM.

With `CNCC(=O)N[C@@H](CCCN=C(N)N)C(=O)N[C@H](C(=O)N[C@@H](Cc1ccc(O)cc1)C(=O)N[C@H](C(=O)N[C@@H](Cc1c[nH]cn1)C(=O)N1CCC[C@H]1C(=O)N[C@@H](C(=O)O)C(C(F)(F)F)C(F)(F)F)C(C)C)C(C)C` [listing 2 of 3 here] the Recovery time (Rattus norvegicus [1]) was 12.5 min, the Recovery time (Rattus norvegicus [2]) was 60.1 min and the Recovery time (Rattus norvegicus [3]) was 32.3 min.

For `CNCC(=O)N[C@@H](CCCN=C(N)N)C(=O)N[C@H](C(=O)N[C@@H](Cc1ccc(O)cc1)C(=O)N[C@H](C(=O)N[C@@H](Cc1c[nH]cn1)C(=O)N1CCC[C@H]1C(=O)N[C@@H](C(=O)O)C(C(F)(F)F)C(F)(F)F)C(C)C)C(C)C` [listing 3 of 3 here], the Activity (Oryctolagus cuniculus [7]) was 0%, the Activity (Rattus norvegicus [8]) was 0.03% and the Potency (Rattus norvegicus [9]) was 2. For the same compound, the Potency (Rattus norvegicus [10]) was 4.1, the Dose ratio (Oryctolagus cuniculus [11]) was 2.1 and the Dose ratio (Oryctolagus cuniculus [12]) was 42.

Work on `CNCC(=O)N[C@@H](CCCN=C(N)N)C(=O)N[C@H](C(=O)N[C@@H](Cc1ccc(O)cc1)C(=O)N[C@H](C(=O)N[C@@H](Cc1c[nH]cn1)C(=O)N1CCC[C@H]1C(=O)N[C@H](C(=O)O)C(C(F)(F)F)C(F)(F)F)C(C)C)C(C)C` [listing 2 of 3 here] yielded a Kb (Oryctolagus cuniculus [5]) of 0.832 nM and a Kb (Rattus norvegicus [6]) of 0.851 nM.

In the case of `CNCC(=O)N[C@@H](CCCN=C(N)N)C(=O)N[C@H](C(=O)N[C@@H](Cc1ccc(O)cc1)C(=O)N[C@H](C(=O)N[C@@H](Cc1c[nH]cn1)C(=O)N1CCC[C@H]1C(=O)N[C@H](CC(C)C)C(=O)O)C(C)C)C(C)C`, the Recovery time (Rattus norvegicus [2]) was 23.6 min, the Recovery time (Rattus norvegicus [3]) was 13.5 min and the Recovery time (Rattus norvegicus [13]) was 34.5 min. It also gave a Recovery time (Rattus norvegicus [14]) of 37.6 min.

`CNCC(=O)N[C@@H](CCCN=C(N)N)C(=O)N[C@H](C(=O)N[C@@H](Cc1ccc(O)cc1)C(=O)N[C@H](C(=O)N[C@@H](Cc1c[nH]cn1)C(=O)N1CCC[C@H]1C(=O)N[C@H](C(=O)O)C(C(F)(F)F)C(F)(F)F)C(C)C)C(C)C` [listing 3 of 3 here] showed an Activity (Oryctolagus cuniculus [15]) of 1.1%, a Potency (Oryctolagus cuniculus [16]) of 6.1 and a Potency (Oryctolagus cuniculus [17]) of 294. For the same compound, the Activity (Rattus norvegicus [18]) was 0.8%, the Potency (Rattus norvegicus [19]) was 2.2 and the Potency (Rattus norvegicus [20]) was 51.7.

Compound H-DRVYVHPF-OH [[Val5] - ANGIOTENSIN II] has an Activity (Oryctolagus cuniculus [7]) of 100% and an Activity (Rattus norvegicus [8]) of 100%.

For `CNCC(=O)N[C@@H](CCCNC(=N)N)C(=O)N[C@H](C(=O)N[C@@H](Cc1ccc(O)cc1)C(=O)N[C@H](C(=O)N[C@@H](Cc1cnc[nH]1)C(=O)N1CCC[C@H]1C(=O)N[C@@H](C)C(=O)O)C(C)C)C(C)C`, the Recovery time (Rattus norvegicus [2]) was 11 min, the Recovery time (Rattus norvegicus [21]) was 18 min and the Recovery time (Rattus norvegicus [13]) was 13.7 min.

Compound `CNCC(=O)N[C@@H](CCCN=C(N)N)C(=O)N[C@H](C(=O)N[C@@H](Cc1ccc(O)cc1)C(=O)N[C@H](C(=O)N[C@@H](Cc1c[nH]cn1)C(=O)N1CCC[C@H]1C(=O)N[C@@H](CC(C)C)C(=O)O)C(C)C)C(C)C` has a Kb (Oryctolagus cuniculus [5]) of 1.95 nM and a Kb (Rattus norvegicus [6]) of 2.51 nM.
